Measurements as given in ChEMBL document CHEMBL1255482, “Novel mechanism of glycopeptide resistance in the A40926 producer Nonomuraea sp. ATCC 39727” (2010).
Converted amounts (≈) assume the structure as drawn. The source made the active and inactive calls. The calls are words filed in the database; no cut-off is given here.

How the values were obtained:
Type in all cases: functional
Nonomuraea [1] = assay: Microbicidal activity against Nonomuraea sp. ATCC 39727 at 5000 ug/ml after 24 hrs
Method in brief: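 MBC: sonicated mycelium was grown in SM flasks for three generations, then given increasing antibiotic concentrations for a further 24 h. It was washed with physiological saline, diluted and plated on antibiotic-free SM agar for about 15 days at 28°C to give the surviving fraction. Under 0.1% survival counted as bactericidal; mean of three experiments.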

Nonomuraea [2] = assay: Antimicrobial activity against Nonomuraea sp. ATCC 39727
Method in brief: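 MIC taken from population analysis profiles. Sonicated mycelium from exponential-phase SM cultures (about 48 h, 28°C, shaken) was suspended in 0.9% NaCl. Up to 10⁷ CFU were spread per SM agar plate containing a range of glycopeptide concentrations and incubated 15 days at 28°C. Colonies were counted for the surviving fraction. MIC is the concentration inhibiting 99.99% of the population; mean of three independent experiments.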

Nonomuraea [3] = assay: Antimicrobial activity against vanY-deficient Nonomuraea sp. ATCC 39727
Method in brief: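 The ΔvanY mutant replaces the vanY coding sequence with the aac(3)IV cassette. Its sonicated exponential-phase mycelium (SM, 28°C, about 48 h) was plated, up to 10⁷ CFU, on SM agar carrying graded glycopeptide concentrations and incubated 15 days at 28°C. MIC is the concentration inhibiting 99.99% of the population, read from the population analysis profile.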

Nonomuraea [4] = assay: Antimicrobial activity against Nonomuraea sp. ATCC 39727 selected after 12 ug/ml of compound exposure
Method in brief: (§1)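 Exponential-phase mycelium (about 48 h, 28°C, shaken, in SM) was exposed to the inducing glycopeptide for 24 h. It was then harvested, suspended in 0.9% NaCl and sonicated. Up to 10⁷ CFU were spread on SM agar with a glycopeptide concentration series and incubated 15 days at 28°C. MIC was taken from the population analysis profile as the concentration inhibiting 99.99% of colonies. Values are the mean of three independent experiments.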

Nonomuraea [5] = assay: Antimicrobial activity against Nonomuraea sp. ATCC 39727 selected after 0.25 ug/ml of teicoplanin exposure; method in brief: as §1
[6] = tested on: Actinoplanes teichomyceticus; assay: Antimicrobial activity against Actinoplanes teichomyceticus
Streptomyces venezuelae = assay: Antimicrobial activity against Streptomyces venezuelae ATCC 10595 harboring vanY gene
Method in brief: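 Population analysis profile: 10⁷ spores of each strain were plated on MYM agar containing graded antibiotic levels and incubated 3 days. Surviving colonies were counted, and MIC was taken as the concentration inhibiting growth of 99.99% of the population.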

Streptomyces coelicolor = assay: Antimicrobial activity against Streptomyces coelicolor
Nonomuraea [7] = assay: Antimicrobial activity against Nonomuraea sp. ATCC 39727 selected after 0.5 ug/ml of A40926 exposure; method in brief: as §1

Row | SMILES | Activity (Nonomuraea [1]) | MIC (Nonomuraea [2]) [µg/mL] | MIC (Nonomuraea [3]) [µg/mL] | MIC (Nonomuraea [4]) [µg/mL] | MIC (Nonomuraea [5]) [µg/mL] | MIC [6] [µg/mL] | Activity (Streptomyces venezuelae) | MIC (Streptomyces coelicolor) [µg/mL] | MIC (Nonomuraea [7]) [µg/mL]
1 | NC[C@H]1O[C@H](O[C@H]2[C@H](O)[C@@H](O[C@H]3O[C@H](CO)[C@@H](O)[C@H](N)[C@H]3O)[C@H](N)C[C@@H]2N)[C@H](O)[C@@H](O)[C@@H]1O | Active | – | – | – | – | – | – | – | –
2 | CN[C@H](CC(C)C)C(=O)N[C@H]1C(=O)N[C@@H](CC(N)=O)C(=O)N[C@H]2C(=O)N[C@H]3C(=O)N[C@H](C(=O)N[C@H](C(=O)O)c4cc(O)cc(O)c4-c4cc3ccc4O)[C@H](O)c3ccc(c(Cl)c3)Oc3cc2cc(c3O[C@@H]2O[C@H](CO)[C@@H](O)[C@H](O)[C@H]2O[C@H]2C[C@](C)(N)[C@H](O)[C@H](C)O2)Oc2ccc(cc2Cl)[C@H]1O [VANCOMYCIN] | inactive | 19.5 (≈ 13.5 µM) | 4 (≈ 2.76 µM) | 20 (≈ 13.8 µM) | 27 | 90 (≈ 62.1 µM) | inactive | 100 (≈ 69 µM) | 35 (≈ 24.2 µM)
